The target in test [1] is Human immunodeficiency virus type 1 reverse transcriptase (Human immunodeficiency virus 1) (UniProt Q72547). Nature of the test: Percent inhibition measured as the production of HIV reverse transcriptase (RT) in culture supernatant of monocytic U937 on at 7 days at a concentration 0.2 uM. The format is functional. The procedure, abridged: (§1)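 U937 cells in RPMI 1640 with 5% heat-inactivated FCS, penicillin, streptomycin and polybrene (2 μg/mL), 37 °C, 5% CO2. Infected with HIV-1 LAV-Bru; compounds diluted in PBS. 50 μL supernatant aliquots were assayed for RT: 1 h, 37 °C, pH 7.8, Mg2+, poly(rA)-oligo(dT), [3H]dTTP, TCA-pyrophosphate stop, filter counting. % inhibition = 100 − 100 × (treated cpm / virus-control cpm).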

Test [2] shares this target. Nature of the test: Compound ability to inhibit the production of HIV reverse transcriptase (RT) in culture supernatant of CEM-CL13 on at 26 days at a concentration 1 uM. The format is functional. The procedure, abridged:
(§2)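 CEM-C113 cells in RPMI 1640 with 5% heat-inactivated FCS and polybrene (2 µg/mL) were plated at 1×10^5 cells/mL with compound in PBS, in triplicate, and infected with HIV-1 LAV-Bru. From day 7, every 3–4 days, fresh medium with or without drug was added and 50 µL supernatant was taken for RT microassay. The RT microassay used poly(rA)-oligo(dT) and (methyl-³H)dTTP for 1 h at 37 °C, with TCA precipitation, read as cpm/50 µL.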

For test [3] the target is unchanged. Nature of the test: Compound ability to inhibit the production of HIV reverse transcriptase (RT) in culture supernatant of CEM-CL13 on at 15 days at a concentration 1 uM. Type of test: functional. The procedure, abridged:
as §2

The target is the same in test [4]. Nature of the test: Compound ability to inhibit the production of HIV reverse transcriptase (RT) in culture supernatant of CEM-CL13 on at 22 days at a concentration 1 uM. The format is functional. An outline of the steps:
as §2

For test [5] the target is unchanged. The conditions noted are these: at 25 µM.
Test [6] shares this target. Nature of the test: Compound ability to inhibit the production of HIV reverse transcriptase (RT) in culture supernatant of CEM-CL13 on at 26 days at a concentration 5 uM. The format is functional. An outline of the steps: as §2
Test [7] shares this target. The settings on record: at 25 µM. The source holds these as a separate data set.
For test [8] the target is unchanged. Nature of the test: Percent inhibition measured as the production of HIV reverse transcriptase (RT) in culture supernatant of monocytic U937 on at 14 days at a concentration 5 uM. Type of test: functional. An outline of the steps: as §1
The target is the same in test [9]. Nature of the test: Compound ability to inhibit the production of HIV reverse transcriptase (RT) in culture supernatant of monocytic U937 on at 7 days at a concentration 5 uM. The format is functional. An outline of the steps:
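HIV-1-infected monocytic U937 cultures were kept up to 14 days with compound. Supernatant RT activity was measured as for CEM-C113, as [³H] cpm/50 µL. % inhibition = 100 − 100 × (cpm of treated samples / cpm of control virus).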

For test [10] the target is unchanged. Nature of the test: Percent inhibition measured as the production of HIV reverse transcriptase (RT) in culture supernatant of monocytic U937 on at 7 days at a concentration 5 uM. The format is functional. An outline of the steps:
as §1

The target is the same in test [11]. Nature of the test: Compounds were evaluated for anti-RT activity by MTT dose and %protection was reported at 7 days of culture. The procedure, abridged: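 HIV-1 was preincubated with compound at 25 µM for 60 min at 37 °C, pelleted, and added to CEM-C113 cells (1×10^5 cells/mL) for 60 min at 37 °C. Medium was then replaced without compound. At days 7 and 9, viability was read by MTT assay on 100 µL of cell suspension.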

For test [12] the target is unchanged. The settings on record: at 25 µM. This is another data set of the same source.
Test [13] has the same target. Nature of the test: Percent inhibition measured as the production of HIV reverse transcriptase (RT) in culture supernatant of monocytic U937 on at 11 days at a concentration 5 uM. The format is functional. An outline of the steps: as §1

For orientation: inhibition means the percentage by which the read-out fell short of the control. Read a high inhibition as a response far below the control. In turn, `CCCCCCCCCCCCCCCCOP(=O)(OC[C@H]1OC(O)[C@@H](O)[C@@H](O)[C@@H]1O)OC[C@H]1OC(n2cc(C)c(=O)[nH]c2=O)C[C@@H]1N=[N+]=[N-]` (some centres undefined) yielded an inhibition in test [1] of 0%. Moreover, the results for the Activity (c.p.m. 50ul-1) in [2], in test [3] and in [4] were 20000, 500 and 3900, respectively.

For `Cc1cn([C@H]2C[C@H](N=[N+]=[N-])[C@@H](COP(=O)(O)OC[C@H]3OC(O)[C@H](O)[C@@H](O)[C@@H]3O)O2)c(=O)[nH]c1=O` (some centres undefined), the inhibition in test [5] came out at 0%; in [7], 73%; in test [8], 0%; in test [10], 43%; in test [12] it was 0%; in test [13], 0%. Also, the Activity (c.p.m. 50ul-1) in test [6] came to 6000; in test [9] it was 142000. In addition, the Protection in [11] was 36%.

On to `Cc1cn([C@H]2C[C@H](N=[N+]=[N-])[C@@H](COP(=O)(O)OCCO[C@H]3O[C@H](CO)[C@@H](O)[C@H](O)[C@@H]3O)O2)c(=O)[nH]c1=O`, for which the inhibition in test [5] came out at 20%; in test [7], 77%; in test [8], 0%; in [10], 20%; in [12], 41%; in test [13], 0%. Moreover, the Activity (c.p.m. 50ul-1) in test [6] was 42000; in test [9] it was 200000.

Consider `Cc1cn([C@H]2C[C@H](N=[N+]=[N-])[C@@H](COP(=O)(O)OC[C@H]3OC(O)[C@@H](O)[C@@H](O)[C@@H]3O)O2)c(=O)[nH]c1=O` (some centres undefined), for which the inhibition in [5] worked out at 2%; in [7] it was 86%; in test [8], 0%; in [10], 46%; in test [12], 0%; in test [13] it was 0%. Moreover, the Activity (c.p.m. 50ul-1) turned out to be 103000 in [6] and 133000 in test [9].

`CCCCCCCCCCCCCCCCOP(=O)(OC[C@H]1OC(O)[C@H](O)[C@@H](O)[C@@H]1O)OC[C@H]1OC(n2cc(C)c(=O)[nH]c2=O)C[C@@H]1N=[N+]=[N-]` (some centres undefined) registered an inhibition in [1] of 0%. For the same compound, the results for the Activity (c.p.m. 50ul-1) in test [2], in test [3] and in test [4] were 72000, 750 and 33000, respectively.

In test [1], `CCCCCCCCCCCCCCCCOP(=O)(OCCO[C@H]1O[C@H](CO)[C@@H](O)[C@H](O)[C@@H]1O)OCC1OC(n2cc(C)c(=O)[nH]c2=O)CC1N=[N+]=[N-]` (some centres undefined) yielded an inhibition of 0%. Besides, the Activity (c.p.m. 50ul-1) in test [2] came out at 64000; in [3], 5500; in [4], 48000.

In the case of `Cc1cn([C@H]2C[C@H](N=[N+]=[N-])[C@@H](CO)O2)c(=O)[nH]c1=O` [ZIDOVUDINE], the inhibition in [5] is 25%; in [1], 91%; in [7], 96%; in [8] it was 0%; in [10], 86%; in test [12], 0%. This compound returned an inhibition in test [13] of 18%. Besides, the Activity (c.p.m. 50ul-1) came out at 1300 in [6]; 12000 in [2]; 35000 in test [9]; 600 in test [3]; 1700 in [4].

The values above are taken from ChEMBL document CHEMBL1125259, “Lipophilic glycosyl phosphotriester derivatives of AZT: synthesis, NMR transmembrane transport study, and antiviral activity” (1991).
